Paper PMC2217063 (The Journal of General Physiology, 1997)
Several values for one entry are separate records, joined by “and”; a condition that tells them apart may be missing. Identical values can stand only once. Like-named read-outs stand apart in the source and are kept apart here. Each block holds one compound with its values, some of them ahead of it.

Key:
[1] = biological target: T1, Na,K-ATPase (Canis lupus familiaris, UniProt P50997); experiment: K- and ADP-chases of the phosphointermediate; format: biochemical, dog; conditions: for ratio of interconversion rate constants, k12/k21: twin 2-pool model
[2] = biological target: T1, Na,K-ATPase; format: biochemical, dog
[3] = biological target: T1, Na,K-ATPase; experiment: Na-ATPase activity and rate constant of blank chase at 4, 17 and 27°C; format: biochemical, dog; conditions: both Na-ATPase activity and rate constant of blank chase
Summary of the method: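 Na-ATPase measured without K+ in imidazole MOPS with Na3EGTA and NaNO3 at 40 or 400 mM, started with ATP, 4 mM final. Rate constant taken from the blank chase: decay of [γ-32P]phosphoenzyme after labelling stops, with a chase lacking ADP and K+. Both run at 4, 17 and 27°C.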

[4] = biological target: T1, Na,K-ATPase; experiment: Na,K-ATPase activity at 37°C with different anions; format: biochemical, dog; conditions: 400 mM vs 40 mM
Summary of the method: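 Enzyme purified from outer-medulla microsomes. […] Salts: 40 mM Na+/8 mM K+/3.5 mM Mg2+ or 400 mM Na+/80 mM K+/10 mM Mg2+. Preincubated 20 min at 37°C; started with ATP, 4 mM final.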

[5] = tested on: Na,K-ATPase; conditions: 0°C, different method; ref Klodos and Nørby, 1987; cited from earlier work
[6] = 500 mM Na^+, no replacement cation, nitrate, 4°C, enzyme prep. A
[7] = 45 mM Na^+, replacement cation to a sum of 500 mM, nitrate, 4°C, prep. A
[8] = 200 mM Na^+, replacement cation to a sum of 500 mM, nitrate, 4°C, prep. B

Structure (SMILES): [Cl-].[Na+] [NaCl]
ratio of interconversion rate constants, k12/k21 ([1]; 160 mM NaCl, 4°C): > 5 | ratio of interconversion rate constants, k12/k21 ([1]; 600 mM NaCl, 4°C): 0.25

Structure (SMILES): [Na+] [Na^+]
K(internal) = [ADP·E1P]/[ATP·E1] ([2]; 45 mM Na^+): ~2 | K int in 45 mM Na^+ relative to 200 mM Na^+ in each medium ([2]; 45 mM vs 200 mM Na^+): 2.1–2.5 fold | K int = [ADP·E1P]/[ATP·E1] ([2]; 200 mM Na^+): 0.5–1.4 | K int = [ADP·E1P]/[ATP·E1] ([2]; 500 mM Na^+): 0.1–0.3 | K(internal) = [ADP·E1P]/[ATP·E1] ([2]; 500 mM Na^+): ~0.2 | E1P (amount of K-resistant E1P) [2, 6]: 95% | effect on interconversion rate constants ([1]; 240 mM NaNO3 vs 30 mM NaNO3 plus 210 mM TrisNO3, 4°C): not affected significantly

Structure (SMILES): O=[N+]([O-])[O-].[Na+] [NaNO3]
effect on rate constant of dephosphorylation in a blank chase ([1]; 4°C, concentration increased from 40 to 400 mM): inhibited dephosphorylation | activation energy (ΔH) in 400 mM relative to 40 mM NaNO3 [3]: 1.3 fold

Structure (SMILES): O=[N+]([O-])O [nitrate]
amount of E1P in nitrate relative to acetate ([1]; 30 mM Na^+, 250 mM Lys^+): sevenfold larger | initial amount of E1P ([1]; 280 mM anion, 30 mM Na^+, 250 mM lysine^+, 4°C, 2-pool model): 36%

Structure (SMILES): N=C(N)NCCC[C@H](N)C(=O)O [Arg^+, arginine^+]
E1P (amount of K-resistant E1P) [2, 7]: 97% | E1P (amount of K-resistant E1P) [2, 8]: 97%

Second part, led by results:

effect on Na,K-ATPase activity of increasing the salt concentration to 400 mM [4]: no effect
Structure (SMILES): CC(=O)O [acetate]

k(off), rate constant of dissociation of ATP from ATP·E1 [2, 6]: 1.1 ± 0.10 s⁻¹ and 1.3 ± 0.20 s⁻¹ | k off, rate constant of dissociation of ATP, range over all media of Table III ([2]; 45-500 mM Na^+, 4°C, no correlation with [Na^+]): 0.7 to 1.9 s⁻¹
Structure (SMILES): Nc1ncnc2c1ncn2[C@@H]1O[C@H](COP(=O)(O)OP(=O)(O)OP(=O)(O)O)[C@@H](O)[C@H]1O [ATP, reference compound]
rate constant of dissociation of ATP [5]: 1.5 to 3.5 s⁻¹

E1P (amount of K-resistant E1P) ([2]; 45 mM Na^+, replacement cation to a sum of 500 mM, nitrate, 4°C, prep. C): 80% | E1P (amount of K-resistant E1P) ([2]; 200 mM Na^+, replacement cation to a sum of 500 mM, nitrate, 4°C, prep. C): 79%
Structure (SMILES): CNC[C@H](O)[C@@H](O)[C@H](O)[C@H](O)CO [NMG^+, N-methylglucamine]

effect on Na,K-ATPase activity of increasing the salt concentration to 400 mM [4]: no effect
Structure (SMILES): Cl [chloride]

E1P (amount of K-resistant E1P) [2, 7]: 68% | E1P (amount of K-resistant E1P) [2, 8]: 56%
Structure (SMILES): CCN(CC)CC [Et3N^+, triethylamine]
